In ChEMBL document CHEMBL2202989, “New adamantane phenylalkylamines with σ-receptor binding affinity and anticancer activity, associated with putative antagonism of neuropathic pain” (J Med Chem, 2012):

Experiments:
BXPC-3 [1] = test: Antitumor activity against human BxPC3 cells xenografted in SCID mouse assessed as tumor growth inhibition at 10 mg/kg, ip administered 5 times a week for one cycle relative to control; assay type: functional; settings: BXPC-3, ip, route intraperitoneal, read-out: TGI
PC-3 [2] = test: Antitumor activity against human PC3 cells xenografted in SCID mouse assessed as tumor growth inhibition at 20 mg/kg, ip administered once a week for two cycles measured after 2 cycles relative to control; assay type: functional; settings: PC-3, ip, route intraperitoneal, read-out: TGI
Procedure, shortened: (§1)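 PC3 xenografts were grown in SCID mice (10^6 cells per inoculum), 14 mice (28 tumors) per group, dosed ip from about 100 mm3. The test agent was given in 5% Tween 80; paclitaxel was given in Cremophor diluted in saline, with a vehicle of 1:1 ethanol/Cremophor diluted 1:3 in saline. Volume and %ΔT/ΔC were derived from caliper readings twice weekly. Occurrence of primary tumors and of axillary and bone metastases was scored (n = 7). Two-tailed t test.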

DU-145 [3] = test: Antitumor activity against human DU145 cells xenografted in SCID mouse assessed as tumor growth inhibition at 20 mg/kg, ip administered once a week for two cycles measured after 2 cycles relative to control; assay type: functional; settings: DU-145, ip, route intraperitoneal, read-out: TGI
Procedure, shortened: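 DU145 xenografts were grown in SCID mice from 10^6-cell inocula, with at least 30 animals in total. Treatment started ip at a mean tumor volume of about 100 mm3. The test agent was given in 5% Tween 80; paclitaxel was dissolved in Cremophor and diluted in saline. Caliper volumes were taken twice weekly and %ΔT/ΔC calculated; two-tailed t test.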

PC-3 [4] = test: Antitumor activity against human PC3 cells xenografted in SCID mouse assessed as bone metastasis at 20 mg/kg, ip administered once a week for two cycles measured after 2 cycles relative to control; assay type: functional; settings: route intraperitoneal; procedure, shortened: as §1
PC-3 [5] = test: Antitumor activity against human PC3 cells xenografted in SCID mouse assessed as axillary metastasis at 20 mg/kg, ip administered once a week for two cycles measured after 2 cycles relative to control; assay type: functional; settings: route intraperitoneal; procedure, shortened: as §1
PC-3 [6] = test: Antitumor activity against human PC3 cells xenografted in SCID mouse assessed as primary tumor occurrence at 20 mg/kg, ip administered once a week for two cycles measured after 2 cycles relative to control; assay type: functional; settings: route intraperitoneal; procedure, shortened: as §1
[7] = (§2) Growth inhibition of human NHDF cells after 48 hrs by SRB assay; assay type: cell-based; settings: NHDF cells
Procedure, shortened: (§3)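 Cells grown in RPMI 1640 with 5% heat-inactivated FCS, 2 mM L-glutamine and antibiotics, 37 °C, 5% CO2. Seeded at 3500–30000 cells/well and left 24 h before dosing. DMSO solutions added at 10-fold dilutions from 100 to 0.01 μM for 48 h. Cells TCA-fixed and SRB-stained, absorbance read at 540 nm; GI50 derived against the time-zero plate.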

NHDF = test: as §2; assay type: cell-based; settings: nhdf, 48 h; procedure, shortened: as §3
[8] = Growth inhibition of human MSC cells after 48 hrs by SRB assay; assay type: cell-based; procedure, shortened: as §3
[9] = Growth inhibition of human HUVEC cells after 48 hrs by SRB assay; assay type: cell-based; settings: HUVEC cells; procedure, shortened: as §3
BXPC-3 [10] = test: Growth inhibition of human BxPC3 cells after 48 hrs by SRB assay; assay type: functional; settings: BXPC-3, 48 h; procedure, shortened: as §3
SK-HEP1 = test: Growth inhibition of human SKHEP1 cells after 48 hrs by SRB assay; assay type: functional; settings: SK-HEP1, 48 h; procedure, shortened: as §3
HL-60(TB) = test: Growth inhibition of human HL-60(TB) cells after 48 hrs by SRB assay; assay type: functional; settings: HL-60, 48 h
Procedure, shortened: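 Cells kept in RPMI 1640 with 5% FCS at 37 °C, 5% CO2, and seeded 24 h before dosing. Compound given from DMSO at 10-fold dilutions, 100 to 0.01 μM, for 48 h. Cells fixed with TCA, stained with SRB, absorbance read at 540 nm. GI50 taken from a time-zero plate.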

MIA PaCa-2 = test: Growth inhibition of human MIAPaCa2 cells after 48 hrs by SRB assay; assay type: functional; settings: MIA PaCa-2, 48 h; for CC50: read-out: LC50 (the source's name); procedure, shortened: as §3
OVCAR-5 = test: Growth inhibition of human OVCAR5 cells after 48 hrs by SRB assay; assay type: functional; settings: OVCAR-5, 48 h; procedure, shortened: as §3
U-251 = test: Growth inhibition of human U251 cells after 48 hrs by SRB assay; assay type: functional; settings: U-251, 48 h; procedure, shortened: as §3
IGROV-1 = test: Growth inhibition of human IGROV1 cells after 48 hrs by SRB assay; assay type: functional; settings: IGROV-1, 48 h; procedure, shortened: as §3
PC-3 [11] = test: Growth inhibition of human PC3 cells after 48 hrs by SRB assay; assay type: functional; settings: PC-3, 48 h; procedure, shortened: as §3
MCF7 = test: Growth inhibition of human MCF7 cells after 48 hrs by SRB assay; assay type: functional; settings: MCF7, 48 h; procedure, shortened: as §3
DU-145 [12] = test: Growth inhibition of human DU145 cells after 48 hrs by SRB assay; assay type: functional; settings: DU-145, 48 h; procedure, shortened: as §3
HCT-116 = test: Growth inhibition of human HCT116 cells after 48 hrs by SRB assay; assay type: functional; settings: HCT-116, 48 h; procedure, shortened: as §3
HCT-15 = test: Growth inhibition of human HCT15 cells after 48 hrs by SRB assay; assay type: functional; settings: HCT-15, 48 h; procedure, shortened: as §3
BXPC-3 [13] = test: Antitumor activity against human BxPC3 cells xenografted in SCID mouse assessed as tumor growth inhibition at 35 mg/kg, ip administered twice a week for three cycles measured after 3 cycles relative to control; assay type: functional; settings: BXPC-3, ip, route intraperitoneal, read-out: TGI
Procedure, shortened: (§4)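 SCID mice bearing BxPC3 pancreatic xenografts, 10 mice per group (20 tumors). Drug dissolved in water for injection, given ip twice a week for three cycles. Controls were untreated and 5% Tween 80 vehicle. Tumor volume measured by caliper twice weekly; reduction reported on termination day. Two-tailed Student's t test.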

BXPC-3 [14] = test: Antitumor activity against human BxPC3 cells xenografted in SCID mouse assessed as tumor growth inhibition at 17 mg/kg, ip administered twice a week for three cycles measured after 3 cycles relative to control; assay type: functional; settings: BXPC-3, ip, route intraperitoneal, read-out: TGI; procedure, shortened: as §4
BXPC-3 [15] = test: Antitumor activity against human BxPC3 cells xenografted in SCID mouse assessed as tumor growth inhibition at 70 mg/kg, ip administered twice a week for three cycles measured after 3 cycles relative to control; assay type: functional; settings: BXPC-3, ip, route intraperitoneal, read-out: TGI
Procedure, shortened: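 BxPC3 xenografts were grown in SCID mice from inocula of 10^6 exponentially growing cells, with 10 mice (20 tumors) per group. Treatment started ip once tumors averaged about 100 mm3. The test agent was given in 5% Tween 80 and gemcitabine in water for injection. Tumor volume was measured by caliper twice weekly and %ΔT/ΔC was computed; two-tailed Student's t test.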

[16] = read-out: LC50 (the source's name)

Nc1ccn([C@@H]2O[C@H](CO)[C@@H](O)[C@@H]2O)c(=O)n1 [CYTARABINE] gave an inhibition in vivo at 10 mg/kg (BXPC-3 [1]) of 23.8%.
In the case of CC(=O)O[C@H]1C(=O)[C@@]2(C)[C@H]([C@H](OC(=O)c3ccccc3)[C@]3(O)C[C@H](OC(=O)[C@H](O)[C@@H](NC(=O)c4ccccc4)c4ccccc4)C(C)=C1C3(C)C)[C@]1(OC(C)=O)CO[C@@H]1C[C@@H]2O [PACLITAXEL], the inhibition in vivo at 20 mg/kg (PC-3 [2]) is reported as 79.1%, the inhibition in vivo at 20 mg/kg (DU-145 [3]) is reported as 26.6% and the Activity (PC-3 [4]) is reported as 86%. It also gave an Activity (PC-3 [5]) of 14% and an Activity (PC-3 [6]) of 100%.
For O=c1[nH]cc(F)c(=O)[nH]1 [FLUOROURACIL], the GI50 at 48 h [7] was 62 µM, the TGI (NHDF) was 100 µM and the TGI [8] was 1 µM. It also gave a GI50 at 48 h [9] of 3.6 µM, a GI50 (BXPC-3 [10]) of 2.9 µM and a TGI (BXPC-3 [10]) of 8.4 µM. It also gave a GI50 (SK-HEP1) of 7.6 µM, a TGI (SK-HEP1) of 100 µM and a CC50 (SK-HEP1; [16]) of 0.1 µM. It also gave a GI50 (HL-60(TB)) of 0.1 µM, a TGI (HL-60(TB)) of 0.1 µM and a CC50 (HL-60(TB); [16]) of 0.1 µM. It also gave a GI50 (MIA PaCa-2) of 30.6 µM, a TGI (MIA PaCa-2) of 100 µM and a CC50 (MIA PaCa-2) of 0.1 µM. The GI50 (OVCAR-5) was 26.4 µM, the TGI (OVCAR-5) was 100 µM and the CC50 (OVCAR-5; [16]) was 0.1 µM. The GI50 (U-251) was 69.6 µM, the TGI (U-251) was 100 µM and the CC50 (U-251; [16]) was 0.1 µM. The GI50 (IGROV-1) was 8.12 µM, the TGI (IGROV-1) was 100 µM and the CC50 (IGROV-1; [16]) was 0.1 µM. It also gave a GI50 (PC-3 [11]) of 10.5 µM, a TGI (PC-3 [11]) of 100 µM and a CC50 (PC-3 [11]; [16]) of 0.1 µM. The GI50 (MCF7) was 14.5 µM, the TGI (MCF7) was 100 µM and the CC50 (MCF7; [16]) was 0.1 µM. The GI50 (DU-145 [12]) was 20 µM, the TGI (DU-145 [12]) was 100 µM and the CC50 (DU-145 [12]; [16]) was 0.1 µM. The GI50 (HCT-116) was 8.8 µM, the TGI (HCT-116) was 100 µM and the CC50 (HCT-116; [16]) was 0.1 µM. For the same molecule, the GI50 (HCT-15) was 21.1 µM, the TGI (HCT-15) was 100 µM and the CC50 (HCT-15; [16]) was 0.1 µM. The inhibition in vivo at 35 mg/kg (BXPC-3 [13]) was 36.7% and the inhibition in vivo at 17 mg/kg (BXPC-3 [14]) was 23.7%.
In the case of Nc1ccn([C@@H]2O[C@H](CO)[C@@H](O)C2(F)F)c(=O)n1 [GEMCITABINE], the GI50 (BXPC-3 [10]) is reported as 3.64 µM, the TGI (BXPC-3 [10]) is reported as 9.05 µM and the GI50 (MIA PaCa-2) is reported as 35.8 µM. It also gave a TGI (MIA PaCa-2) of 100 µM, a CC50 (MIA PaCa-2) of 0.1 µM and an inhibition in vivo at 70 mg/kg (BXPC-3 [15]) of 38.1%.
